Several values for one entry are separate records, joined by “and”; a condition that tells them apart may be missing. Equal entries are not always repeated.
Columns and labels:
U2OS = test: Multiplex assay against U2OS; type: toxicity, cell-based; conditions: human, 10 µM, compound concentration 10 uM
How it was run: (§1)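 Phenotypes for tubulin, mitochondrial mass and membrane permeability are expressed as per cents of healthy-nucleus cells. Cells were stained live at seeding with Hoechst33342, BioTracker Green Microtubule Cytoskeleton Dye, MitoTracker Red and Annexin V Alexa Fluor 680, then imaged after compound addition on a CQ1 microscope at 37°C and 5% CO2. Machine-learning gating in CellPathfinder separated Hoechst high-intensity objects from normal cells, divided normal cells by nuclear state (healthy, pyknosed, fragmented) and divided pyknosed cells into mitotic or apoptotic.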

Fibroblast = test: Multiplex assay against human fibroblast; type: toxicity, cell-based; conditions: 10 µM, compound concentration 10 uM; how it was run: as §1

CCN(CC)S(=O)(=O)Nc1cccc(-c2ccc3c(NC(=O)C4CC4)n[nH]c3c2)c1
Population Hoechst High Intensity Objects (%) (U2OS; 12 h, replicate 2): 5% and 14%
Population Mitotic Cells (%) (U2OS; 12 h, replicate 2): 100% and 83%
Population Normal (%) (U2OS; 12 h, replicate 2): 94% and 85%
Population Pyknosed Nuclei (%) (U2OS; 12 h, replicate 2): 10% and 5%
Population Tubulin-Different-Phenotype (%) (U2OS; 12 h, replicate 2): 20% and 13%
Total Cell Count (U2OS; 12 h, replicate 2): 120 and 259
Population Apoptotic (%) (U2OS; 24 h, replicate 1): 21%
Population Healthy Nuclei (%) (U2OS; 24 h, replicate 1): 70% and 92%
Population Hoechst High Intensity Objects (%) (U2OS; 24 h, replicate 1): 3% and 2%
Population Mitochondria Different-Phenotype (%) (U2OS; 24 h, replicate 1): 13% and 26%
Population Mitotic Cells (%) (U2OS; 24 h, replicate 1): 78%
Population Normal (%) (U2OS; 24 h, replicate 1): 96% and 97%
Population Pyknosed Nuclei (%) (U2OS; 24 h, replicate 1): 21%
Total Cell Count (U2OS; 24 h, replicate 1): 241 and 253
Population Apoptotic (%) (U2OS; 24 h, replicate 2): 20% and 28%
Population Fragmented Nuclei (%) (U2OS; 24 h, replicate 2): 13% and 6%
Population Healthy Nuclei (%) (U2OS; 24 h, replicate 2): 68% and 87%
Population Hoechst High Intensity Objects (%) (U2OS; 24 h, replicate 2): 6% and 8%
Population Membrane Permeable-Phenotype (%) (U2OS; 24 h, replicate 2): 18% and 6%
Population Mitochondria Different-Phenotype (%) (U2OS; 24 h, replicate 2): 17% and 29%
Population Mitotic Cells (%) (U2OS; 24 h, replicate 2): 79% and 71%
Population Normal (%) (U2OS; 24 h, replicate 2): 93% and 91%
Population Tubulin-Different-Phenotype (%) (U2OS; 24 h, replicate 2): 22%
Total Cell Count (U2OS; 24 h, replicate 2): 134 and 195
Population Apoptotic (%) (Fibroblast; 12 h, replicate 1): 81%
Population Fragmented Nuclei (%) (Fibroblast; 12 h, replicate 1): 23% and 19%
Population Healthy Nuclei (%) (Fibroblast; 12 h, replicate 1): 64% and 56%
Population Hoechst High Intensity Objects (%) (Fibroblast; 12 h, replicate 1): 13% and 11%
Population Membrane Permeable-Phenotype (%) (Fibroblast; 12 h, replicate 1): 9% and 5%
Population Mitochondria Different-Phenotype (%) (Fibroblast; 12 h, replicate 1): 2% and 6%
Population Mitotic Cells (%) (Fibroblast; 12 h, replicate 1): 18%
Population Normal (%) (Fibroblast; 12 h, replicate 1): 86% and 88%
Population Pyknosed Nuclei (%) (Fibroblast; 12 h, replicate 1): 11% and 23%
Population Tubulin-Different-Phenotype (%) (Fibroblast; 12 h, replicate 1): 5% and 7%
Total Cell Count (Fibroblast; 12 h, replicate 1): 220 and 309
Population Apoptotic (%) (Fibroblast; 12 h, replicate 2): 66% and 40%
Population Fragmented Nuclei (%) (Fibroblast; 12 h, replicate 2): 72% and 55%
Population Healthy Nuclei (%) (Fibroblast; 12 h, replicate 2): 17% and 34%
Population Hoechst High Intensity Objects (%) (Fibroblast; 12 h, replicate 2): 48% and 35%
Population Membrane Permeable-Phenotype (%) (Fibroblast; 12 h, replicate 2): 20% and 11%
Population Mitotic Cells (%) (Fibroblast; 12 h, replicate 2): 33% and 60%
Population Normal (%) (Fibroblast; 12 h, replicate 2): 51% and 65%
Population Pyknosed Nuclei (%) (Fibroblast; 12 h, replicate 2): 10% and 9%
Population Tubulin-Different-Phenotype (%) (Fibroblast; 12 h, replicate 2): 20% and 11%
Total Cell Count (Fibroblast; 12 h, replicate 2): 56 and 80
Population Apoptotic (%) (Fibroblast; 24 h, replicate 1): 77% and 62%
Population Fragmented Nuclei (%) (Fibroblast; 24 h, replicate 1): 22% and 19%
Population Healthy Nuclei (%) (Fibroblast; 24 h, replicate 1): 66% and 62%
Population Hoechst High Intensity Objects (%) (Fibroblast; 24 h, replicate 1): 13% and 11%
Population Membrane Permeable-Phenotype (%) (Fibroblast; 24 h, replicate 1): 6% and 4%
Population Mitochondria Different-Phenotype (%) (Fibroblast; 24 h, replicate 1): 0% and 8%
Population Mitotic Cells (%) (Fibroblast; 24 h, replicate 1): 22% and 38%
Population Normal (%) (Fibroblast; 24 h, replicate 1): 86% and 88%
Population Pyknosed Nuclei (%) (Fibroblast; 24 h, replicate 1): 10% and 18%
Population Tubulin-Different-Phenotype (%) (Fibroblast; 24 h, replicate 1): 0% and 11%
Total Cell Count (Fibroblast; 24 h, replicate 1): 238 and 311
Population Fragmented Nuclei (%) (Fibroblast; 24 h, replicate 2): 51% and 63%
Population Healthy Nuclei (%) (Fibroblast; 24 h, replicate 2): 35% and 23%
Population Hoechst High Intensity Objects (%) (Fibroblast; 24 h, replicate 2): 31% and 42%
Population Membrane Permeable-Phenotype (%) (Fibroblast; 24 h, replicate 2): 10% and 28%
Population Normal (%) (Fibroblast; 24 h, replicate 2): 68% and 57%
Population Pyknosed Nuclei (%) (Fibroblast; 24 h, replicate 2): 12% and 13%
Total Cell Count (Fibroblast; 24 h, replicate 2): 79 and 52
